From article PMC3023924 (Bioorganic & medicinal chemistry, 2010)
Structures can show the parent of a compound that is named as a salt.

What was measured:
DAT = conditions: cited from earlier work; for IC50: read-out: DAT IC50 for inhibition of [3H]-WIN-35,428 binding
[1] = molecular target: T1, human dopamine transporter (hDAT) (Homo sapiens, UniProt Q01959); experiment: [3H]-dopamine uptake inhibition at hDAT N2A neuroblastoma cells; assay type: cell-based; conditions: Table 1
[2] = molecular target: T1, human dopamine transporter (hDAT); experiment: [3H]-WIN-35,428 binding inhibition at hDAT N2A neuroblastoma cells; conditions: from Ki values
6Xhis-hDAT = 6Xhis-hDAT (Homo sapiens, UniProt Q01959); experiment: DAT photoaffinity labeling with [125I]-; assay type: binding; conditions: HEK hDAT cells; 30 nM, UV 254 nm, immunoprecipitation (not shown)
[3] = Storage stability of radioligand by HPLC; assay type: physicochemical; conditions: 20 weeks at −20 °C in the dark
In short: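 The radioiodinated test compound was made by Chloramine-T iododestannylation and purified by reversed-phase HPLC (C-18, 8 × 100 mm, 6 μm; 3 mL/min; MeOH 35%/CH₃CN 35%/aqueous 30% with Et₃N 2.1% v/v and HOAc 2.8% v/v; radioactivity plus UV 254 nm detection). It was then trapped on a C-18 cartridge and eluted with MeOH. The storage period spanned more than two ¹²⁵I half-lives.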

[4] = system: adult attention-deficit hyperactivity disorder (ADHD); conditions: immediate-release and long-acting preparations; cited from earlier work
rat striatal DAT = rat striatal DAT (Rattus norvegicus, UniProt P23977); experiment: DAT photoaffinity labeling with [125I]-; assay type: binding; conditions: 30 nM [125I]-(±)-3a; 10 μM or 100 μM competitor; band density vs. control
rDAT = conditions: pattern previously seen; cited from earlier work

T1 sequence (Q01959 whole entry): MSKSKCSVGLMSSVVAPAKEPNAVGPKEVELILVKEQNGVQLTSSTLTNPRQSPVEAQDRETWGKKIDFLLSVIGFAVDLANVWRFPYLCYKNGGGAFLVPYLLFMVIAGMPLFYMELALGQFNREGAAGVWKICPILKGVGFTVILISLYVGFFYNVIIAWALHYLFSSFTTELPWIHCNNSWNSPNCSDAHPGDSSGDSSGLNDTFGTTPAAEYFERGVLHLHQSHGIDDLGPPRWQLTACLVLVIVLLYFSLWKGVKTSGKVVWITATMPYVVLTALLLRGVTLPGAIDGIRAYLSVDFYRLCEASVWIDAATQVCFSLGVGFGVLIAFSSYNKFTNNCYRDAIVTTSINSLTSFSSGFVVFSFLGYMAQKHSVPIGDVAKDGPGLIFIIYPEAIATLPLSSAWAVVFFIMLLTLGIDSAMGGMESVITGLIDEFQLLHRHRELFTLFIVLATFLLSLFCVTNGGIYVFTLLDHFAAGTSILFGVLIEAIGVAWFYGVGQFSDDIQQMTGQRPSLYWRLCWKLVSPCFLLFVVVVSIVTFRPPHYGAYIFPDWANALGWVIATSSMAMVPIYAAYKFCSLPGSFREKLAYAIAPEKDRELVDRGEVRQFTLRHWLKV
6Xhis-hDAT, sequence (Q01959 whole entry): as above
rat striatal DAT, sequence (P23977 whole entry): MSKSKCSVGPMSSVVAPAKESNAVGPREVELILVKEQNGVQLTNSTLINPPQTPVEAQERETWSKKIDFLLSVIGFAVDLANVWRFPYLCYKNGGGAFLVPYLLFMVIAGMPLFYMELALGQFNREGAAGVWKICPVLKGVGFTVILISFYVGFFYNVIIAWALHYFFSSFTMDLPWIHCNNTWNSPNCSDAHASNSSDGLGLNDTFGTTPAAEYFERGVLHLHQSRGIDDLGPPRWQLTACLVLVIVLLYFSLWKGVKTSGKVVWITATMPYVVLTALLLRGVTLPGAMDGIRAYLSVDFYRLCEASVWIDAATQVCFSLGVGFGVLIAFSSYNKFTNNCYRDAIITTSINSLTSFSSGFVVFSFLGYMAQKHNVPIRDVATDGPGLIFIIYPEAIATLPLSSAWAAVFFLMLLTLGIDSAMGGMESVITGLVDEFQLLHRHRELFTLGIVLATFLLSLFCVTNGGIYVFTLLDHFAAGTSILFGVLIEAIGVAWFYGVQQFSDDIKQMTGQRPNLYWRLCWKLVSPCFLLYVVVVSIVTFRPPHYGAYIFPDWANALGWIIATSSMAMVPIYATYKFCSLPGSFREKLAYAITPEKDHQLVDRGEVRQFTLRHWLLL

COC(=O)[C@H](c1ccc(I)cc1)[C@H]1CCCCN1 (racemic) [(±)-1b, (±)-threo-4-Iodomethylphenidate Hydrochloride]
higher DAT affinity versus methylphenidate (DAT; previous pharmacological results): ~ 6 fold
IC50 (DAT): 14 ± 0.1 nM
comparison of binding and uptake inhibition values [1]: essentially the same value for binding and uptake inhibition
improvement in DAT affinity versus methylphenidate [2]: approximately two-fold

COC(=O)[C@H](c1cccc(I)c1)[C@H]1CCCCN1 (racemic) [(±)-1f, (±)-threo-3-Iodomethylphenidate Hydrochloride]
improvement in DAT affinity versus methylphenidate [2]: ~ 5.5 fold

COC(=O)C(c1ccc([125I])cc1)[C@H]1CCCCN1Cc1ccc(N=[N+]=[N-])cc1 (mixture of isomers) [[^125I]-(±)-3a, [^125I]-(±)-threo-N-(p-Azido-benzyl)-4-iodomethylphenidate]
irreversible incorporation into DAT (labeled protein of ~80 kDa) (6Xhis-hDAT): demonstrating the incorporation of [^125I]-(±)-3a into the DAT
radiochemical purity after storage [3]: about 80%

Fc1ccc(C(OCCN2CCN(CCCc3ccccc3)CC2)c2ccc(F)cc2)cc1 [GBR-12,909]
comparison of binding and uptake inhibition values (rDAT): essentially the same value for binding and uptake inhibition

CN1[C@@H]2CC[C@H]1C[C@@H](OC(c1ccccc1)c1ccccc1)C2 [benztropine]
comparison of binding and uptake inhibition values (rDAT): essentially the same value for binding and uptake inhibition

COC(=O)[C@H]1[C@@H](c2ccc(F)cc2)C[C@@H]2CC[C@H]1N2C [β-CFT, (−)-2-β-carbomethoxy-3-β-(4-fluorophenyl)tropane]
block of [125I]-(±)-3a incorporation into DAT (rat striatal DAT): 75–90%
